The test system of data set [1] is Escherichia coli. Put plainly: Ratio of MIC for Escherichia coli ATCC 25922 after 20 serial passages to MIC for Escherichia coli ATCC 25922. In kind it is functional, organism-based. The method, boiled down:
(§1)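 Sub-MIC serial passaging: after an initial broth microdilution MIC, cells grown at MIC/2 were transferred into a new MIC assay after each 24 h incubation, for 20 passages. MIC was plotted against days to follow resistance development. Passaging controls were norfloxacin for S. aureus and colistin for E. coli.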

Data set [2] relates to Staphylococcus aureus. Briefly: Ratio of MIC for Staphylococcus aureus ATCC 29213 after 20 serial passages to MIC for Staphylococcus aureus ATCC 29213. The class given is functional. The method in brief:
as §1

The test system of data set [3] is Escherichia coli. Put plainly: Bactericidal activity against Escherichia coli ATCC 25922 at 12 after 6 hrs by time kill assay. The class given is functional, organism-based.
Data set [4] has as its system Staphylococcus aureus. Briefly: Bactericidal activity against Staphylococcus aureus ATCC 29213 at 12 ug/ml after 6 hrs by time kill assay. The class given is functional, organism-based. The method, boiled down: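 Time-kill: an overnight S. aureus ATCC 29213 culture was diluted 1:10,000 in Mueller-Hinton broth and grown 2 h (early exponential) or 5 h (late exponential) at 37 °C and 225 rpm. Cells were then exposed in tubes under the same conditions. At intervals, aliquots were pelleted, resuspended in PBS, serially diluted tenfold, plated on agar overnight, and counted as CFU/mL. Biological replicates were run.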

Data set [5] concerns Staphylococcus aureus. Briefly: Antibacterial activity against Staphylococcus aureus. In kind it is functional. The method, boiled down:
(§2)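 Broth microdilution per CLSI in cation-adjusted Mueller-Hinton broth; 4-6 h cultures (~10⁸ CFU/mL) diluted to ~10⁶ CFU/mL and mixed 1:1 with twofold dilutions of water-dissolved compound (256 to 0.5 µg/mL). Incubated 16-20 h at 37 °C; MIC read visually. Each concentration run in duplicate, whole experiment repeated at least twice. MRSA, KPC and NDM-1 strains were clinical isolates.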

For a further data set, the system named is Enterococcus faecalis. Put plainly: Antibacterial activity against Enterococcus faecalis. In kind it is functional. The method in brief: as §2
The test system of data set [6] is Escherichia coli. Put plainly: Antibacterial activity against Escherichia coli. In kind it is functional. The method, boiled down:
as §2

Data set [7] relates to Staphylococcus aureus. Briefly: Antibacterial activity against methicillin-resistant Staphylococcus aureus. The class given is functional.
The nature of data set [8]: Hemolytic activity in sheep RBC. The class given is ADME, cell-based, Ovis aries, Erythrocyte. The settings on record: sheep red blood cells (erythrocytes). The method, boiled down:
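Sheep RBCs suspended at 5% in PBS; 150 µL added to 50 µL compound dilutions (5120 to 10 µg/mL series). Incubated 1 h at 37 °C, then centrifuged; supernatant absorbance read at 540 nm. Lysis (%) = (A−A0)/(Atotal−A0)×100, with untreated 5% RBC as A0 and 0.1% Triton X-100 as total.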

From ChEMBL document CHEMBL4130549, “Synthesis and bioactivities study of new antibacterial peptide mimics: The dialkyl cationic amphiphiles” (Eur J Med Chem, 2018) come the findings set out here.

Activity calls are given as the source filed them. The rule behind the calls is not given here.

As to COLISTIN, in the data set on Escherichia coli [1], the Ratio was found to be 32.

Take `CCn1cc(C(=O)O)c(=O)c2cc(F)c(N3CCNCC3)cc21` [NORFLOXACIN]: in the data set with Staphylococcus aureus [2], the Ratio was 256.

Take `CO[C@@]1(NC(=O)[C@H](C(=O)O)c2ccc(O)cc2)C(=O)N2C(C(=O)O)=C(CSc3nnnn3C)CO[C@@H]21`: the result in the data set on Escherichia coli [3] was inactive.

`CN[C@H](CC(C)C)C(=O)N[C@H]1C(=O)N[C@@H](CC(N)=O)C(=O)N[C@H]2C(=O)N[C@H]3C(=O)N[C@H](C(=O)N[C@H](C(=O)O)c4cc(O)cc(O)c4-c4cc3ccc4O)[C@H](O)c3ccc(c(Cl)c3)Oc3cc2cc(c3O[C@@H]2O[C@H](CO)[C@@H](O)[C@H](O)[C@H]2O[C@H]2C[C@](C)(N)[C@H](O)[C@H](C)O2)Oc2ccc(cc2Cl)[C@H]1O`: the outcome with Staphylococcus aureus [4] was inactive.

The MIC is the lowest concentration found to suppress growth. Read a low MIC as a more susceptible organism. Broadly, the HC50 is the concentration that lyses half of the red blood cells. Read a low HC50 as more damage to red cells. Consider H-GIGKFLKKAKKFGKAFVKLLKK-NH2, for which the MIC with Staphylococcus aureus [5] was 8 to 16 µg/mL; against Enterococcus faecalis, 64 µg/mL; against Escherichia coli [6], 16 to 32 µg/mL; against Staphylococcus aureus [7] it was 16 to 32 µg/mL. In [8], the concentration for 50% haemolysis (HC50) was found to be 120 µg/mL.
